Here are results for 57 compounds from ChEMBL document CHEMBL1126650, “Synthesis and structure-activity relationships of novel benzimidazole and imidazo[4,5-b]pyridine acid derivatives as thromboxane A2 receptor antagonists” (J Med Chem, 1993).

Experiment [1] has as its target T1, Thromboxane A2 receptor (Homo sapiens) (UniProt P21731).
T1 sequence (whole entry): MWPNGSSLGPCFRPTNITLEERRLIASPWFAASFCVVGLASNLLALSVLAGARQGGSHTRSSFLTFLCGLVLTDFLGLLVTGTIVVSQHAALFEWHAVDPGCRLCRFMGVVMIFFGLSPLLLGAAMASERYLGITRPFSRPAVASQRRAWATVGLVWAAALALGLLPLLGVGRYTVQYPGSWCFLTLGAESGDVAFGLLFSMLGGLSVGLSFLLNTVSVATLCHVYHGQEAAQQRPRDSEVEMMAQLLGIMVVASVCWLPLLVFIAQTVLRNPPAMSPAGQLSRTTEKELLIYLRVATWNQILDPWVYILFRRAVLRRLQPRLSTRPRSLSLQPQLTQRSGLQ
In words: In vitro for percent inhibition against TXA2 / PGH-2 receptor using [125I]PTA-OH in human platelets at 10 e-5 M. Summed up: (§1)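 Washed human platelets from volunteer blood drawn into EDTA 5 mM and indomethacin 20 µM (final); PRP at 200 g, pellet at 2000 g. 5 × 10^7 platelets incubated 30 min at 37 °C with 0.1 nM [125I]PTA-OH in Tris/NaCl/dextrose/indomethacin buffer, pH 7.4. Screening at 10^-7 and 10^-5 M. Filtration, gamma counting. Nonspecific binding set by a tetrahydrocarbazole-acetic acid antagonist. Triplicate.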

Experiment [2] concerns the target T1, Thromboxane A2 receptor (Homo sapiens). Briefly: Tested in vitro for percent inhibition against TXA2 / PGH-2 receptor using [125I]PTA-OH in human platelets at 10 e-7 M. A digest of the protocol: as §1
In the next experiment the target is T2, Thromboxane A2 receptor (Homo sapiens, UniProt P21731).
T2 sequence (P21731 whole entry): T1 sequence (whole entry)
In words: Tested in vitro for inhibition constant against TXA2 / PGH-2 receptor using [125I]PTA-OH binding affinity to human platelets.

By inhibition is commonly meant how much of the control response was suppressed. Lower therefore signals a weak effect. What is called Ki is a measure of affinity in units of concentration, obtained from inhibition or displacement. A low value points to a stronger hold on the target. `O=C(O)CCc1nc2cc(F)ccc2n1Cc1ccc(Cl)cc1`: the values for the inhibition in experiment [1] and in experiment [2] were 64% and 0%, respectively. Moreover, on Thromboxane A2 receptor, the affinity corresponds to a Ki of 5600 nM.

Consider `O=C(O)CC1(Cc2nc3cc(F)ccc3n2Cc2ccc(Cl)cc2)CCCC1`, for which the results for the inhibition in experiment [1] and in experiment [2] were 100% and 71%, respectively.

In the case of `O=C(O)[C@H]1CC[C@@H]1c1nc2cc(F)ccc2n1Cc1ccc(Cl)cc1`, the inhibition in experiment [1] was determined as 97%; in experiment [2], 2%. Moreover, on Thromboxane A2 receptor, the affinity corresponds to a Ki of 810 nM.

With `O=C(O)CCCCSc1nc2cc(F)ccc2n1Cc1ccc(Cl)cc1`, the figures for the inhibition in experiment [1] and in experiment [2] were 100% and 28%, respectively.

Consider `CC(C)(CC(=O)O)Cc1nc2cc(Cl)ccc2n1Cc1ccc(Cl)c(Cl)c1`, for which the inhibition in experiment [1] amounted to 92%; in experiment [2], 71%. The Ki on Thromboxane A2 receptor is 12 nM.

Regarding `O=C(O)CCCSc1nc2cc(Cl)cnc2n1Cc1ccc(Br)cc1F`, the values for the inhibition in experiment [1] and in experiment [2] were 60% and 24%, respectively.

`CC(C)(Sc1nc2cc(Cl)cnc2n1Cc1ccc(Cl)cc1)C(=O)O`: the inhibition in experiment [1] is 100%; in experiment [2], 30%.

Consider `CC(C)(CC(=O)O)Cc1nc2cc(Cl)ccc2n1Cc1ccc(Cl)cc1`, for which the inhibition in experiment [1] turned out to be 99%; in experiment [2] it was 74%.

Consider `O=C(O)CCCSc1nc2cc(Cl)cnc2n1Cc1ccc(Cl)cc1`, for which the inhibition in experiment [1] is 39%; in experiment [2], 6%.

As to `Cc1ccc(Cn2c(CC(C)(C)CC(=O)O)nc3ccccc32)cc1`, the inhibition came out at 100% in experiment [1] and 52% in experiment [2].

Take `CC(C)(CC(=O)O)Cc1nc2cc(F)ccc2n1Cc1ccc(Cl)cc1`: the inhibition amounted to 100% in experiment [1] and 94% in experiment [2]. The compound further gave a Ki on Thromboxane A2 receptor of 7.8 nM.

As for `CC(C)(CC(=O)O)Cc1nc2cc(Cl)c(Cl)cc2n1Cc1ccc(Cl)cc1`, the inhibition was determined as 100% in experiment [1] and 14% in experiment [2].

In the case of `CSc1ccc(Cn2c(CC(C)(C)CC(=O)O)nc3cc(Cl)ccc32)cc1`, the inhibition in experiment [1] was 89%; in experiment [2] it was 87%. The compound further yielded a Ki on Thromboxane A2 receptor of 6 nM.

On to `CC(C)(CC(=O)O)Cc1nc2ccccc2n1Cc1ccc(Cl)cc1`, for which the inhibition in experiment [1] worked out at 100%; in experiment [2], 85%.

For the compound `CCC(C)(CC(=O)O)Cc1nc2ccccc2n1Cc1ccc(Cl)cc1` (stereo not given), the values for the inhibition in experiment [1] and in experiment [2] were 100% and 57%, respectively.

Take `CC(C)(CC(=O)O)Cc1nc2cc(Cl)ccc2n1Cc1ccc(Br)cc1`: the inhibition in experiment [1] was 100%; in experiment [2], 98%.

For `CC(C)(CC(=O)O)Cc1nc2cc(Br)ccc2n1Cc1ccc(Cl)cc1`, the inhibition in experiment [1] was 67%; in experiment [2], 38%.

As for `O=C(O)CC(Cc1nc2ccccc2n1Cc1ccc(Cl)cc1)c1ccccc1` (stereo not given), the inhibition in experiment [1] was found to be 17%; in experiment [2], 0%.

Turning to `CC(C)(CC(=O)O)Cc1nc2ccccc2n1Cc1ccccc1`, the inhibition in experiment [1] is 95%; in experiment [2] it was 13%.

With `CC(C)(CC(=O)O)Cc1nc2cc(F)ccc2n1Cc1ccc(Cl)c(Cl)c1`, the inhibition in experiment [1] stood at 92%; in experiment [2], 89%.

For `CSc1ccc(Cn2c(CC(C)(C)CC(=O)O)nc3cc(F)ccc32)cc1`, the inhibition in experiment [1] and in experiment [2] was 100% each time.

In the case of `CC(CC(=O)O)Cc1nc2ccccc2n1Cc1ccc(Cl)cc1` (stereo not given), the inhibition in experiment [1] was 100%; in experiment [2] it was 10%.

For `CC(C)(CC(=O)O)Cc1nc2cc(F)ccc2n1Cc1ccc(S(C)(=O)=O)cc1`, the inhibition in experiment [1] and in experiment [2] was 100% throughout.

As for `O=C(O)CC1(Cc2nc3cc(F)ccc3n2Cc2ccc(Cl)cc2)CCCCC1`, the inhibition is 98% in experiment [1] and 0% in experiment [2]. The compound further returned a Ki on Thromboxane A2 receptor of 870 nM.

For the compound `COc1ccc(Cn2c(CC(C)(C)CC(=O)O)nc3ccccc32)cc1`, the inhibition is 100% in experiment [1] and 89% in experiment [2].

As for `O=C(O)CCCSc1nc2cccnc2n1Cc1ccc(Cl)cc1`, the figures for the inhibition in experiment [1] and in experiment [2] were 64% and 27%, respectively.

For `COc1ccc(Cn2c(CC(C)(C)CC(=O)O)nc3cc(F)ccc32)cc1`, the inhibition in experiment [1] stood at 100%; in experiment [2], 79%. Also, the Ki at Thromboxane A2 receptor is 4 nM.

Take `CC(C)(CC(=O)O)Cc1nc2ccccc2n1Cc1ccc(Br)cc1F`: the inhibition in experiment [1] was determined as 99%; in experiment [2] it was 88%. Affinity on Thromboxane A2 receptor was put at a Ki of 11 nM.

`O=C(O)COc1ccc(CCNS(=O)(=O)c2ccccc2)cc1`: the results for the inhibition in experiment [1] and in experiment [2] were 95% and 13%, respectively.

On to `O=C(O)CC1CCCc2c1n(Cc1ccc(Cl)cc1)c1ccc(F)cc21` (stereo not given), for which the inhibition in experiment [1] and in experiment [2] was 100% in each case. This compound also returned a Ki at Thromboxane A2 receptor of 15.3 nM.

`CCC(CC)(CC(=O)O)Cc1nc2ccccc2n1Cc1ccc(Cl)cc1`: the figures for the inhibition in experiment [1] and in experiment [2] were 97% and 35%, respectively. Further, affinity on Thromboxane A2 receptor was put at a Ki of 160 nM.

With `CC(C)(CC(=O)O)Cc1nc2cccnc2n1Cc1ccc(Cl)cc1`, the inhibition in experiment [1] worked out at 62%; in experiment [2], 41%. At Thromboxane A2 receptor, this compound returned a Ki of 39 nM.

`CC(C)(CC(=O)O)Cc1nc2cc(Cl)ccc2n1Cc1ccc(Cl)cc1F`: the inhibition in experiment [1] turned out to be 87%; in experiment [2], 77%.

Consider `CC(C)(Sc1nc2cc(F)ccc2n1Cc1ccc(Cl)cc1)C(=O)O`, for which the inhibition in experiment [1] worked out at 83%; in experiment [2] it was 3%. Moreover, the Ki on Thromboxane A2 receptor was 670 nM.

Regarding `O=C(O)CC1(Cc2nc3cc(F)ccc3n2Cc2ccc(Cl)cc2)CC1`, the inhibition was 98% in experiment [1] and 80% in experiment [2]. Affinity on Thromboxane A2 receptor was put at a Ki of 52 nM.

Regarding `COc1ccc2c(c1)nc(CC(C)(C)CC(=O)O)n2Cc1ccc(Cl)cc1`, the inhibition in experiment [1] was determined as 100%; in experiment [2] it was 44%.

Regarding `CC(C)(CC(=O)O)Cc1nc2ccccc2n1Cc1ccc([N+](=O)[O-])cc1`, the inhibition came to 100% in experiment [1] and 83% in experiment [2].

For `O=C(O)[C@@H]1CC=CC[C@@H]1c1nc2cc(F)ccc2n1Cc1ccc(Cl)cc1`, the inhibition turned out to be 96% in experiment [1] and 15% in experiment [2]. In addition, the Ki on Thromboxane A2 receptor was found to be 510 nM.

For `CSc1ccc(Cn2c(CC(C)(C)CC(=O)O)nc3cc(Cl)cnc32)cc1`, the inhibition amounted to 87% in experiment [1] and 82% in experiment [2]. The compound further returned a Ki on Thromboxane A2 receptor of 7 nM.

As for `CC(C)(CC(=O)O)Cc1nc2cc(F)ccc2n1Cc1ccc(Br)cc1F`, the inhibition in experiment [1] was 100%; in experiment [2] it was 98%.

As to `CC(C)(CC(=O)O)Cc1nc2ccccc2n1Cc1ccc(F)cc1`, the inhibition stood at 100% in experiment [1] and 66% in experiment [2].

With `CC(C)(CC(=O)O)Cc1nc2cc(F)ccc2n1Cc1ccc(Cl)cc1F`, the inhibition amounted to 77% in experiment [1] and 58% in experiment [2].

As to `CC(C)(CC(=O)O)Cc1nc2ccccc2n1Cc1ccc(Br)cc1`, the figures for the inhibition in experiment [1] and in experiment [2] were 96% and 86%, respectively. Moreover, at Thromboxane A2 receptor, the affinity corresponds to a Ki of 16 nM.

Regarding `COc1ccc(Cn2c(CC(C)(C)CC(=O)O)nc3cc(Cl)ccc32)cc1`, the inhibition was 100% in experiment [1] and 95% in experiment [2]. The compound further came in with a Ki on Thromboxane A2 receptor of 20 nM.

With `O=C(O)[C@H]1CCC[C@@H]1c1nc2cc(F)ccc2n1Cc1ccc(Cl)cc1`, the values for the inhibition in experiment [1] and in experiment [2] were 100% and 37%, respectively. The same compound gave a Ki at Thromboxane A2 receptor of 140 nM.

As to `O=C(O)CCCSc1nc2cc(F)ccc2n1Cc1ccc(Cl)cc1`, the inhibition amounted to 93% in experiment [1] and 8% in experiment [2].

Regarding `CC(C)(CC(=O)O)Cc1nc2ccccc2n1Cc1cccc(C(F)(F)F)c1`, the values for the inhibition in experiment [1] and in experiment [2] were 100% and 49%, respectively.

Regarding `CC(Sc1nc2cc(F)ccc2n1Cc1ccc(Cl)cc1)C(=O)O` (stereo not given), the inhibition in experiment [1] turned out to be 83%; in experiment [2] it was 9%.

For `CC(C)(CC(=O)O)Cc1nc2cc(Cl)ccc2n1Cc1ccc(Br)cc1F`, the inhibition in experiment [1] came out at 95%; in experiment [2] it was 74%.

Regarding `CC(C)(Cc1nc2cc(F)ccc2n1Cc1ccc(Cl)cc1)C(=O)O`, the values for the inhibition in experiment [1] and in experiment [2] were 50% and 0%, respectively. Besides, affinity on Thromboxane A2 receptor was put at a Ki of 1700 nM.

For `CC(C)(CCC(=O)O)Cc1nc2cc(F)ccc2n1Cc1ccc(Cl)cc1`, the inhibition is 87% in experiment [1] and 56% in experiment [2]. For the same compound, at Thromboxane A2 receptor, the Ki is 23 nM.

Turning to `CC(C)(CC(N)=O)Cc1nc2ccccc2n1Cc1ccc(Cl)cc1`, the values for the inhibition in experiment [1] and in experiment [2] were 90% and 7%, respectively.

As to `CC(C)(CC(=O)O)Cc1nc2ccccc2n1Cc1ccc(O)cc1`, the inhibition in experiment [1] was 96%; in experiment [2], 50%.

Regarding `CC(C)(CC(=O)O)Cc1nc2cc(Cl)ccc2n1Cc1ccc(S(C)(=O)=O)cc1`, the inhibition is 82% in experiment [1] and 69% in experiment [2].

Take `CC(C)(CC(=O)O)c1nc2ccccc2n1Cc1ccc(Cl)cc1`: the inhibition in experiment [1] was determined as 28%; in experiment [2], 0%.

Regarding `CC(C)(CC#N)Cc1nc2ccccc2n1Cc1ccc(Cl)cc1`, the inhibition in experiment [1] and in experiment [2] was 0% throughout.

As for `CC(C)(CC(=O)O)Cc1nc2cc(F)ccc2n1Cc1ccc(Br)cc1`, the values for the inhibition in experiment [1] and in experiment [2] were 95% and 92%, respectively. Also, at Thromboxane A2 receptor, the Ki was 12 nM.
